The source of these data is ChEMBL document CHEMBL1833856, “Discovery and kinetic evaluation of 6-substituted 4-benzylthio-1,3,5-triazin-2(1H)-ones as inhibitors of cathepsin B” (Eur J Med Chem, 2011).

As usually defined, the Ki is a measure of affinity in units of concentration, obtained from inhibition or displacement. One may read the inhibition as the drop in the measured response relative to a control, in per cent.

The target in test [1] is T1, Cathepsin B (Homo sapiens, UniProt P07858). Put plainly: Reversible inhibition of human recombinant cathepsin B assessed as formation of fluorescent degradation product AMC using Z-Arg-Arg-AMC as substrate by Michaelis-Menten method. An outline of the steps: (§1)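 Recombinant human catB (133 pM) preactivated 5 min at 37 °C in 100 mM phosphate pH 6.0, 0.1% PEG 8000, 5 mM DTT, 1.5 mM EDTA, 5% DMSO. Initial hydrolysis rates taken across Z-Arg-Arg-AMC (60, 180, 360 µM, as added) and inhibitor (0–70 µM, as added). AMC read ex 380/em 460 nm at 37 °C. Duplicates, two independent runs. β fitted for ES-complex binding.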

The target of test [2] is T1, Cathepsin B. Put plainly: Inhibition of human recombinant cathepsin B assessed as factor by which the product formation changes when the inhibitor binds to the enzyme-substrate complex using Z-Arg-Arg-AMC as substrate by fluorescence microplate assay. A digest of the protocol: as §1
Test [3] concerns the target Procathepsin L (Homo sapiens) (UniProt P07711). Put plainly: Inhibition of human recombinant cathepsin L expressed in Escherichia coli assessed as formation of fluorescent degradation product AMC using Z-Phe-Arg-AMC as substrate at 50 uM by fluorescence microplate assay.
Test [4] has as its target T1, Cathepsin B. Put plainly: Mixed-type inhibition of human recombinant cathepsin B assessed as formation of fluorescent degradation product AMC using Z-Arg-Arg-AMC as substrate by Michaelis-Menten method. A digest of the protocol:
as §1

For test [5], the target named is T2, Pro-cathepsin H (Homo sapiens) (UniProt P09668).
T2 sequence (whole entry): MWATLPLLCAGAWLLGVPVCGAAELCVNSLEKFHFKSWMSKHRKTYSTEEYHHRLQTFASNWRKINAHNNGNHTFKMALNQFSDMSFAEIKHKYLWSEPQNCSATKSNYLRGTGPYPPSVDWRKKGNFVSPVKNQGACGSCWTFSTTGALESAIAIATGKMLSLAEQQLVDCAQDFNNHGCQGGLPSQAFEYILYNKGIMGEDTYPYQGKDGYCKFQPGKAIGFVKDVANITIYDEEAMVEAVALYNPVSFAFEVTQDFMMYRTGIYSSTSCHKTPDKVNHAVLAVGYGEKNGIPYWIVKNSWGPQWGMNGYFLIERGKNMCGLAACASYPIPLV
Put plainly: Inhibition of native cathepsin H isolated from human liver assessed as formation of fluorescent degradation product AMC using Arg-AMC as substrate at 50 uM by fluorescence microplate assay.

Procathepsin L (Homo sapiens), sequence (P07711 114-333 limits assumed): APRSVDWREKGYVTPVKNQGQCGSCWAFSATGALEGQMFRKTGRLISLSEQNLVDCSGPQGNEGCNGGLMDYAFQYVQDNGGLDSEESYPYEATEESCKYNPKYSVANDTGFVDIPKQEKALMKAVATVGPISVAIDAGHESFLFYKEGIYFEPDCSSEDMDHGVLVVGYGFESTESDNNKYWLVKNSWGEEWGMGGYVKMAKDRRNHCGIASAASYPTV

Take `O=c1nc(SCc2ccccc2)nc(SCC2CCCC2)[nH]1`: the Ki was 23 µM in test [1] and 8.95 µM in test [4]. Further, the fold change (FC) in test [2] worked out at 0. In addition, the inhibition stood at 9.96% in test [3] and 10.6% in test [5].

Turning to `N#CCSc1nc(SCc2ccccc2)nc(=O)[nH]1`, the results for the Ki in test [1] and in test [4] were 208 µM and 51.6 µM, respectively. Also, the fold change (FC) in test [2] came out at 0. Moreover, the inhibition in test [3] is -5.28%; in test [5] it was 4.94%.

As for `O=c1nc(SCc2ccccc2)nc(SCC2CC2)[nH]1`, the Ki was found to be 211 µM in test [1] and 28.3 µM in test [4]. Also, the fold change (FC) in test [2] was found to be 0. Moreover, the inhibition in test [3] was 42%; in test [5] it was 10%.

As for `CCCSc1nc(SCc2ccccc2)[nH]c(=O)n1`, the Ki in test [1] is 259 µM; in test [4] it was 49.4 µM.

With `CCCCSc1nc(SCc2ccccc2)nc(=O)[nH]1`, the Ki was found to be 70.6 µM in test [1] and 14.8 µM in test [4]. The fold change (FC) in test [2] was 0. The results for the inhibition in test [3] and in test [5] were 9.33% and -1.81%, respectively.

`O=C(O)CSc1nc(SCc2ccccc2)nc(=O)[nH]1`: the Ki came to 560 µM in test [1] and 351 µM in test [4]. Besides, the fold change (FC) in test [2] is 0. Besides, the inhibition in test [3] is -2.36%; in test [5], 6.89%.

In the case of `CCSc1nc(SCc2ccccc2)nc(=O)[nH]1`, the Ki in test [1] amounted to 221 µM; in test [4], 97.1 µM. In addition, in test [2], the fold change (FC) came out at 0. Also, the inhibition in test [5] is -4.06%.

Turning to `O=c1nc(SCc2ccccc2)nc(SCC2CCC2)[nH]1`, the inhibition constant Ki in test [1] was 34.1 µM; in test [4] it was 10.1 µM. Besides, the fold change (FC) in test [2] was 0. Also, the inhibition in test [3] is 37.4%; in test [5], 1.57%.
